High-throughput results: PubChem, Johns Hopkins Ion Channel Center
Only some compounds are listed: those with a hit (about 2.3% of all), similar ones and a draw of the others.
TRPC6 activator: mouse TRPC6 channel activators, primary screen, cell-based, HEK293, membrane potential dye; hit rate 0.13% among 310,000; HEK293-TRPC6 membrane potential dye fluorescence; hits give high values; Short transient receptor potential channel 6 (Mus musculus), Q61143; B-score at 10 µM; AID 2550, 2010;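 active = B-score of the integrated fluorescence ratio above library mean plus 3 SD, and starting fluorescence ratio within library mean plus 5 SD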;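 also: higher score means more depolarization so channel activation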
TRPC4 block: inhibitors of mouse TRPC4 channel, primary screen, Fluo4 calcium, HEK293 TRPC4beta/mu-opioid cells; Short transient receptor potential channel 4 (Mus musculus), Q9QUQ5; DAMGO-evoked Fluo4 calcium flux; hits give low values; B-score at 10 µM; hit rate 0.39% among 300,000;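 active = B-score over 3 SD under the library average, no early fluorescence shift, positive overall ratio signal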
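Signal: kinetic Fluo4 fluorescence imaging of calcium influx. Material: stable TRPC4beta/mu-opioid receptor HEK293 cells. Probe or stimulus: DAMGO in two steps, submaximal then maximal.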
TRPC4 act: activators of mouse TRPC4 channel, primary screen, Fluo4 calcium, HEK293 TRPC4beta/mu-opioid cells; Short transient receptor potential channel 4 (Mus musculus), Q9QUQ5; Fluo4 calcium fluorescence; hits give high values; B-score at 10 µM; hit rate 0.49% among 310,000;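 active = B-score above 5 SD of library B-scores, and initial fluorescence ratio not above library mean plus 5 SD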;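 also: positive B-score marks a calcium rise read as TRPC4 activation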
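Assay system – TRPC4beta and mu-opioid receptor HEK293 stable cells · Measured by – Fluo4 fluorescence, kinetic · Schedule – dye loading 45 min room temperature, 110 s kinetic read · Read-out – B-scored integrated calcium fluorescence ratio · Controls – buffer and maximal DAMGO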
TRPC6 inhibitor: mouse TRPC6 channel inhibitors, primary screen, cell-based, HEK293, membrane potential dye. Short transient receptor potential channel 6 (Mus musculus), Q61143. ACh-evoked depolarization; hits give low values. B-score at 10 µM. hit rate 1.1% among 310,000. AID 2553, 2010;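 active = B-score under library mean minus 3 SD, initial fluorescence not abnormally high, positive integrated signal ratio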;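 also: B-score derived from integrated fluorescence ratio over the kinetic read; more negative B-score means stronger inhibition of depolarization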
TRPC4 PAM: positive allosteric modulators of TRPC4, primary screen, cell-based, mouse TRPC4beta, HEK293 mu-opioid, Fluo-4 calcium; B-score at 10 µM; hit rate 0.42% among 310,000; Short transient receptor potential channel 4 (Mus musculus), Q9QUQ5; AID 2227, 2009; DAMGO EC20, Fluo-4 Ca2+ flux; hits give high values;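 active = B-score of calcium response area above 5 SD of library B-scores, with initial fluorescence ratio within 5 SD of library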;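 also: B-score of integrated fluorescence ratio over time as area under calcium response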
* marks the source's active call; other numbers are inactive results; i = inactive; . = no result shown.

SMILES	TRPC6 activator	TRPC4 block	TRPC4 act	TRPC6 inhibitor	TRPC4 PAM
O=C1C=CC(=O)N1c1ccc(Sc2ccc([N+](=O)[O-])cc2)cc1	i	i	i	i	i
Cn1c(SCC(=O)NC2CCCCC2)nnc1-c1ccccc1O	i	i	i	i	i
COc1ccc(CCNc2nc(C)nc3c2oc2ccccc23)cc1OC	i	i	i	i	i
O=C(O)CCC1c2cc3c4cc2OC2Oc5cc6c(cc51)C(CCC(=O)O)c1cc5c7cc1OC(O6)c1cc6cc(c1)Oc1cc(cc(C(=O)O)c1)Oc1cc8cc(c1)C(Oc1cc(c(cc1C5CCC(=O)O)C3CCC(=O)O)OC(O4)c1cc(cc(c1)Oc1cc(cc(C(=O)O)c1)O8)Oc1cc(cc(C(=O)O)c1)Oc1cc(cc2c1)Oc1cc(cc(C(=O)O)c1)O6)O7 (stereo not given)	186*	i	43*	i	i
COc1cc(CNc2ccc3[nH]c(=O)[nH]c3c2)ccc1OCc1ccccc1Cl	i	i	i	i	12*
CC1CCc2c(sc(/N=C/N(C)C)c2C#N)C1 (stereo not given)	i	-6*	i	i	i
OCCNCCSc1nc(C2CCCCC2)n(-c2ccccc2Cl)n1	i	i	i	i	i
COC(=O)c1ccc(Nc2cc(C)nc3ccccc23)cc1	i	-6*	i	i	i
CCOCCCNCc1cn(-c2ccc(F)cc2F)nc1-c1ccccc1C	i	i	77*	i	i
O=C(N/N=C/C(Br)=C/c1ccccc1)c1ccccc1[N+](=O)[O-]	i	i	i	i	12*
Cc1ccc(Nc2nc(NCCCN3CCOCC3)nc(N)c2[N+](=O)[O-])cc1	i	-6*	i	i	i
Cc1cc(N2CCCCCC2)nc2ccccc12	i	-6*	i	i	i
O=C(CCNS(=O)(=O)c1ccc(Cl)cc1)N1CCCCCC1	i	i	i	i	i
COc1cc(NC(=O)c2cc(S(=O)(=O)N3CCCCC3)c[nH]2)cc(OC)c1	i	i	i	i	i
COc1cccc(CC2(CO)CCCN(Cc3ccccc3-c3ccco3)C2)c1 (stereo not given)	i	-7*	43*	i	i
O=C1c2ccccc2C(=O)N1c1ccc(Cc2ccncc2)cc1	i	i	i	i	i
O=C(CN1C(=O)c2ccccc2C1=O)Nc1ccccc1C(F)(F)F	i	i	i	i	i
O=C1Nc2ccccc2C12Nc1ccccc1-c1nc3ccccc3n12 (stereo not given)	i	i	i	i	i
Cc1ccsc1/C=C/C1=Cc2c(sc(NC(=O)CSc3n[nH]c(N)n3)c2C#N)C(C)(C)C1	i	i	i	i	90*
O=C(Nc1nc(-c2ccccn2)cs1)c1cccc(-n2cnnn2)c1	i	i	i	i	13*
O=C(Nc1nc2c(s1)CN(Cc1ccccc1)CC2)c1c(F)cccc1F	i	i	i	i	17*
C/C(=N\NC1=NCCN1)c1ccc(Cl)cc1	i	i	i	i	i
CCn1c(=N)n(CC(O)c2ccccc2)c2ccccc21 (stereo not given)	i	i	i	i	i
C#CCCOC(=O)N1C2=NC(C(=O)OC)=C(C(=O)OC)[C@@H]3N(C)c4ccccc4[C@]23C[C@H]1C(=O)OC	i	i	i	i	i
CC(=O)Nc1cccc(/C(C)=N/NC(=O)c2ccc3c(c2)OCO3)c1	i	i	i	i	i
SMILES	TRPC6 activator	TRPC4 block	TRPC4 act	TRPC6 inhibitor	TRPC4 PAM
COc1ccc(/C=C2\SC(=S)N(CC(=O)NC3CCS(=O)(=O)C3)C2=O)cc1 (stereo not given)	i	i	i	i	i
O=C(CCCN1C(=O)c2cccc3cccc(c23)C1=O)N1CCN(c2ccccc2)CC1	i	i	i	i	i
CC(C)N1CCC(=NNC(=O)c2ccccc2[N+](=O)[O-])CC1	i	i	i	i	i
COc1cc(C(=O)N/N=C(\C)c2ccc(NC(=O)Cc3ccccc3)cc2)ccc1O	i	i	i	i	i
Cc1onc(-c2ccccc2)c1C(=O)NC(=S)NNC(=O)c1ccco1	i	i	84*	i	i
Cc1cc(C)nc(/N=C(\N)Nc2ccc(OCc3ccccc3)cc2)n1	i	i	61*	i	i
CC1CCN(CCCNS(=O)(=O)c2cc(Br)cc3c2N(C(=O)C2CC2)CC3)CC1	i	i	105*	i	i
Cc1cc2c(cc1S(=O)(=O)C(C)CC(=O)NCc1ccco1)OCC(=O)N2 (stereo not given)	i	i	i	i	i
CC1(c2ccccc2)O[C@@H]2C[C@H]3[C@@H]4CCC5=CC(=O)C=C[C@]5(C)[C@@]4(F)[C@@H](O)C[C@]3(C)[C@]2(C(=O)CO)O1 (stereo not given in full)	i	i	i	i	12*
CC1CN(C(=S)Nc2ccc(SC(F)F)cc2)CC(C)O1 (stereo not given)	i	i	i	-6.5*	i
O=C(COC(=O)c1ccc(Cl)c(S(=O)(=O)NCc2ccccc2)c1)NCC1CCCO1 (stereo not given)	i	i	i	i	i
COc1ccc(C2Nc3ccccc3C(=O)N2Cc2ccco2)cc1COc1ccc(NC(C)=O)cc1 (stereo not given)	i	i	110*	i	i
CC(=O)N1CCC(c2c[nH]c3ccccc23)CC1	i	i	i	i	i
CCCNC(=S)Nc1c(C)n(C)n(-c2ccccc2)c1=O	i	i	i	i	i
CCN(CC)CCCN(Cc1cc2cc3c(cc2[nH]c1=O)OCO3)C(=S)NCc1ccco1	i	i	i	i	i
CCN1CCN(C2=NC(=O)/C(=C/c3ccc(C)o3)S2)CC1	i	i	i	i	14*
Cc1cc(OCCCCCNCCO)cc(C)c1Cl	i	i	i	i	i
Cc1cc(Nc2cccc(Cl)c2Cl)n2ncnc2n1	i	i	i	i	i
COCCNc1nc(-c2ccccc2)nc2ccccc12	i	-5*	i	i	i
COc1cccc(NC(=O)NCc2c(-c3ccccc3)noc2C)c1	i	i	i	i	i
Cc1ccc(Sc2ccc(CN3CCCC3)cc2[N+](=O)[O-])cc1	i	i	i	i	i
